Compound activity from PubChem BioAssay.
Pf gamet viab = inhibitors of late stage P. falciparum gametocyte viability; P. falciparum stage V gametocytes, ATP luminescence, 24 h; inhibition, % at 10.9 µM; hit rate 0.065% among 150,000; AID 743093;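 active means inhibition above the mean plus 3 SD of compounds within the control limits, set per campaign, cut at about 38% in these data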;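 further: 0% = DMSO wells and 100% = medium only without gametocytes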
STAT3 act-1 = activators of IL-6 induced STAT3 signaling. U3A cells, IL-6 STAT3-luciferase reporter, luminescence; 100% = signal with IL-6 EC80 alone. activation (% of control), % at 5.6 µM. hit rate 0.91% among 190,000;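 active means activation above the screen-wide mean of compound activation plus 3 SD, cut at about 130% in these data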;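 further: 0% = background luminescence of wells with medium and substrate only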
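system = STAT3-luciferase reporter U3A cells | reagent = IL-6 stimulus at 33 ng/mL final | timing = 1 h compound pre-exposure, 6 h IL-6 stimulation, 37 °C | measured by = luminescence | evaluation = % activation versus median of IL-6-stimulated wells | control set = IL-6-only wells as 100% reference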
NF-kB expr up = raises NF-kB expression in human neuronal cells; fold change at 12.5 µM; NF-kB reporter expression; active compounds read high; hit rate 1.6% among 190,000; in the data active means fold change above about 3.3
APP 5'UTR act = activates APP 5'UTR luciferase reporter; SH-SY5Y APP 5'UTR luciferase reporter, luminescence; zero percent = DMSO vehicle wells; activation, % at 2 µM; hit rate 1% among 190,000; AID 1276;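 active means activation above a set limit, based on mean plus 3 SD of controls, cut at about 140% in these data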
STAT1 inh = STAT1 signaling inhibition | hit rate 0.35% among 200,000 | inhibition, % at 5.5 µM | NIH 3T3 STAT1-luciferase reporter, IFN-gamma, luminescence;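 active means inhibition above a set limit, the mean inhibition across all tested compounds plus 3 SD, cut at about 34% in these data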;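 further: 0% = IFN-gamma with DMSO and 100% = IFN-gamma with 300 µM nifuroxazide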
STAT1 act-1 = STAT1 signaling activation; AID 932; NIH 3T3 STAT1-luciferase reporter, IFN-gamma, luminescence; 100% = IFN-gamma alone, no compound; hit rate 2.6% among 200,000; activation (% of control), % at 5.5 µM;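 active means activation above the screen-wide mean activation plus 3 SD, cut at about 130% in these data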;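 further: raw ratio to IFN-gamma control signal so 100% means no change and 0% no light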
STAT3 act-2 = STAT3 activation, confirmation assay; shares compounds with STAT3 act-1; AID 1267; hit rate 64% among 1,200; potentiation (% of control), % at 5.7 µM; U3A STAT3-luciferase reporter, IL-6 potentiation, luminescence; U3A cells lack STAT1; 100 means same as IL-6 alone;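 active means percent activation of the STAT3 luciferase reporter above a set limit taken from the earlier primary screen, cut at about 130% in these data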;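 further: 0% = background signal of medium plus substrate and 100% = median of IL-6 with DMSO wells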
NFkB act STAT3ct = activates NF-kappaB, counter-screen to STAT3 activators; hit rate 11% among 1,200; activation (% of control), % at 5.7 µM; shares compounds with STAT3 act-1; human cells, NF-kappaB reporter activation; in the data active means activation above about 120%;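 further: reporter induced by TNF-alpha stimulation; 100% = median of stimulated DMSO wells and 0% = no signal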
STAT1 act-2 = counter-screen for STAT3 activators: STAT1 activation | hit rate 13% among 1,200 | activation (% of control), % at 5.7 µM | shares compounds with STAT3 act-1 | NIH 3T3 STAT1-luciferase reporter, IFN-gamma, luminescence;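 active means activation above the solvent-only control well mean plus 3 SD, set per screening run, cut at about 120% in these data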;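 further: 100% = IFN-gamma with DMSO median signal so 100% means no change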
Starred values were filed as active, the others as inactive; x = no result shown. The list is not random: actives were taken first. Their share in the collection is about 3.9%.

SMILES	Pf gamet viab	STAT3 act-1	NF-kB expr up	APP 5'UTR act	STAT1 inh	STAT1 act-1	others
CN/N=C(\Cc1nc2ccccc2[nH]1)c1ccc([N+](=O)[O-])cc1	x	136.0*	1.1	40.9	-16.1	113.5	STAT3 act-2=165.8*;NFkB act STAT3ct=119.0;STAT1 act-2=115.8
COc1ccccc1CC(=O)O/N=C(\N)c1ccccn1	-33.0	x	x	x	x	x
Cc1nc(SCc2nc3c(F)cccc3[nH]2)c2oc3ccccc3c2n1	9.7	x	x	x	x	x
Cn1c2ccccc2c2cc(C(=O)NNS(=O)(=O)c3ccc(F)cc3)sc21	0.1	136.0*	1.16	-9.3	1.2	98.9	STAT3 act-2=126.9;NFkB act STAT3ct=95.8;STAT1 act-2=103.0
COc1ccccc1CCN1CCCC(CN(C)C(=O)CCC(N)=O)C1 (stereo not given)	-3.1	x	x	x	x	x
Cc1coc(NC(=O)CSc2nc(-c3ccc(Cl)cc3)cc(C(F)(F)F)c2C#N)n1	22.5	137.7*	1.04	20.4	0.0	100.0	STAT3 act-2=130.4;NFkB act STAT3ct=104.5;STAT1 act-2=102.6
Cc1ccc(-c2cc(-c3ccccc3Cl)[nH]n2)c(O)c1	x	118.4	9.83*	171.1*	-2.5	102.3
Cc1ccc(/C(O)=C2\C(=O)C(=O)N(C)C2c2cccc([N+](=O)[O-])c2)cc1 (stereo not given)	-2.4	x	x	x	x	x
Cc1cc(C)c2oc(-c3ccc(C)c(NC(=S)NC(=O)c4cccs4)c3)nc2c1	x	164.6*	1.9	39.0	-7.8	107.1	STAT3 act-2=147.4*;NFkB act STAT3ct=107.5;STAT1 act-2=106.0
C=CC[C@H](CC(=O)OC(C)(C)C)C(=O)OC[C@H]1CCCN1C(=O)[C@H](CC=C)CC(=O)NCCO	-29.5	x	x	x	x	x
O=C1CC(c2ccc3c(c2)OCO3)Sc2nc3ccccc3n21 (stereo not given)	x	56.7	0.63	130.3	-21.8	120.0
Cc1ccc(S(=O)(=O)Nc2ccccc2C(N)=O)cc1	x	134.4*	1.03	-2.8	-9.3	111.2
CCOc1cc(C2c3c(n[nH]c3C)C(=O)N2c2ccc(C)cc2)ccc1O (stereo not given)	-11.0	96.9	1.06	7.2	1.8	98.4
COc1cc(CNCCSc2nnnn2C)cc(Br)c1OCc1ccccc1	-0.3	95.7	x	6.0	3.2	97.4
O=C(NCCSc1c[nH]c2ccccc12)c1c(F)cccc1F	x	x	1.21	-1.5	-10.0	107.8
Cc1oc2c(cc(NS(=O)(=O)c3cccs3)c3ccccc32)c1C(=O)OC(C)C	5.0	153.6*	1.06	40.2	-0.8	102.5	STAT3 act-2=131.3;NFkB act STAT3ct=107.1;STAT1 act-2=107.9
Cc1cccc(C2c3[nH]c4ccccc4c3CCN2Cc2cccn2-c2ncccn2)c1 (stereo not given)	-24.1	149.4*	1.06	16.0	3.8	94.8	STAT3 act-2=156.1*;NFkB act STAT3ct=105.9;STAT1 act-2=98.0
Cc1onc(-c2ccc(Cl)cc2)c1-c1ccnc(SCC(=O)Nc2cc(Cl)cc(Cl)c2)n1	14.2	x	x	x	x	x
Cc1ccc2nc3c(nc2c1)-c1ccccc1C3=O	-7.2	174.4*	1.99	1.3	-15.2	109.1	STAT3 act-2=159.0*;NFkB act STAT3ct=116.2;STAT1 act-2=129.4*
Cc1cccc(C(=O)N[C@H](C(=O)Nc2nc3ccc(S(C)(=O)=O)cc3s2)C(C)C)c1	x	90.4	1.15	5.6	-1.5	98.3
Nc1nc(COc2ccc3ccccc3c2)cs1	x	88.2	2.4	48.4	-60.0	137.6*
O=C(Nc1ccon1)c1cc2c(s1)CCCC2	x	85.0	5.6*	163.8*	-35.9	133.1*
c1ccc(C2=Nc3ccccc3SC2c2nc3ccccc3[nH]2)cc1 (stereo not given)	x	158.0*	6.69*	110.2	-30.9	128.4	STAT3 act-2=146.6*;NFkB act STAT3ct=130.3*;STAT1 act-2=152.3*
O=C(NC(=S)Nc1ccc(N2CCOCC2)cc1)c1ccc2c(c1)OCCO2	-13.9	95.7	0.76	15.7	-9.7	108.5
O=C(OCc1nc2ccccc2s1)C1CCN(S(=O)(=O)c2cccs2)CC1	x	143.7*	0.95	29.4	-27.0	125.1	STAT3 act-2=139.7*;NFkB act STAT3ct=123.3*;STAT1 act-2=131.4*
SMILES	Pf gamet viab	STAT3 act-1	NF-kB expr up	APP 5'UTR act	STAT1 inh	STAT1 act-1	others
c1ccc2c(c1)CCN2CCN1CCc2ccccc21	19.6	112.8	0.92	-3.9	19.5	82.3
O=C(c1cc2c([nH]c1=O)CCCC2)N1CCc2c([nH]c3ccccc23)C1c1ccccc1F (stereo not given)	12.7	130.2	0.57	2.0	7.7	91.1
Oc1ccccc1/C=N/n1c2ccccc2c2ccccc21	-8.7	147.0*	0.99	1.2	9.4	91.6	STAT3 act-2=137.3*;NFkB act STAT3ct=99.4;STAT1 act-2=96.5
C(=C\c1ccncc1)/c1ccccc1	-7.8	x	x	x	x	x
CC1CN(Cc2ccc(Cl)cc2Cl)CC(C)O1 (stereo not given)	x	141.6*	1.19	5.5	-13.6	112.4	STAT3 act-2=128.9;NFkB act STAT3ct=118.2;STAT1 act-2=125.2*
Cc1cc(NC(=O)CCl)n(-c2nc3ccccc3s2)n1	4.3	151.5*	1.11	42.9	-3.6	101.9	STAT3 act-2=146.4*;NFkB act STAT3ct=105.6;STAT1 act-2=99.0
O=S(=O)(c1ccc2ccccc2c1)N(CC1CO1)c1ccccc1 (stereo not given)	-19.9	101.8	1.19	-3.2	3.5	95.7
O=S(=O)(Nc1nc2ccccc2s1)c1ccc(Cl)s1	x	138.3*	0.96	8.4	2.8	97.4	STAT3 act-2=121.2;NFkB act STAT3ct=104.9;STAT1 act-2=102.0
CCOC(=O)c1nn(-c2ccc(C)cc2)cc1O	x	88.1	4.08*	136.6*	-8.5	107.9
COC(=O)c1cccc(N(C(=O)c2cnccn2)C(C(=O)NC2CCCCC2)c2cn(C)nc2C)c1 (stereo not given)	0.8	102.1	0.68	2.0	4.3	96.1
Cn1cc(CN(CCO)Cc2cccs2)c(-c2ccccc2F)n1	x	100.9	1.22	-6.6	1.3	97.0
CN(Cc1ccccc1)C(=O)C1CCCN(Cc2cccc(Cl)c2)C1 (stereo not given)	23.5	94.2	0.92	-23.2	5.5	95.1
Cc1nnc(SCc2nnc(-c3ccccc3Br)o2)s1	-14.1	110.5	1.14	8.3	-12.4	109.4
Cc1ccc(C(=O)n2c(-c3ccccc3)cnc2SCC(=O)Nc2ccc(C)cc2C)cc1	19.2	107.3	1.06	16.3	-24.8	122.1
NNC(=S)Nc1cccc(-c2n[nH]c(=S)o2)c1	-6.0	x	x	x	x	x
CSc1nnc(-c2ccc(Cl)cc2Cl)o1	x	91.6	1.45	28.9	-27.6	125.2
CC(C)(C)OC(=O)C[C@@H]1C/C=C\C[C@H](CC(=O)NCCO)C(=O)NC[C@@H](c2ccccc2)OC1=O	-3.0	x	x	x	x	x
COc1cc(OC)cc(-c2nc(-c3ccc(Br)cc3)no2)c1	x	90.6	1.78	-5.3	-1.3	101.2
Cc1cc(SCC(=O)NC(=O)c2cccn2C)nc2ccccc12	10.8	x	x	x	x	x
Cc1ccc(NC(=O)CCCc2ccccc2)nc1	-21.6	112.5	1.16	72.7	-42.5	137.6*
O=C1c2cccc3cccc(c23)C(=O)N1CCc1ccccc1	x	147.4*	1.68	99.6	-25.7	122.7	STAT3 act-2=192.6*;NFkB act STAT3ct=125.0*;STAT1 act-2=128.8*
CCCc1cc(C(=O)Nc2cc(OC)c(Cl)cc2OC)no1	x	166.3*	1.97	1.2	2.1	98.1	STAT3 act-2=162.5*;NFkB act STAT3ct=102.9;STAT1 act-2=102.8
CCCOc1ccc(CC(=O)NNC(=S)Nc2ccccc2)cc1Br	-19.7	96.7	3.31*	11.9	-8.6	112.8
COc1cc(-c2n[nH]c(=S)n2-c2ccc(C)cc2)cc(OC)c1OC	21.4	95.8	1.18	3.3	1.7	97.1
COC1C(C)=C(C)C(=O)N1Cc1ccc(F)cc1 (stereo not given)	-2.4	x	x	x	x	x
COc1cc(NC(=O)c2ccccc2)c(OC)cc1Cl	x	150.3*	1.01	8.5	-2.8	100.4	STAT3 act-2=142.8*;NFkB act STAT3ct=105.8;STAT1 act-2=105.0
